Source: ChEMBL document CHEMBL3045677, “Sulfonamide-1,2,4-thiadiazole derivatives as antifungal and antibacterial agents: synthesis, biological evaluation, lipophilicity, and conformational studies” (2010)
Values after ≈ are worked out from the molar mass of the structure shown.

Assays:
Penicillium ochrochloron = assay: Antifungal activity against Penicillium ochrochloron ATCC 9112 at 28 degC measured after 72 hr by microdilution method; assay type: functional; details: ATCC 9112, 72 h
Summary of the method: (§1)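 Fungi were kept on malt agar at 4 °C. Spores were washed off with sterile 0.85% saline containing 0.1% Tween 80 and adjusted to about 1.0×10⁵ per well. Compounds were dissolved in DMSO (1 mg/ml stock) and serially diluted in malt broth with inoculum in 96-well plates, 72 h at 28 °C, for MIC. MFC came from subculture into fresh broth for a further 72 h at 28 °C.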

Staphylococcus aureus [1] = assay: Antibacterial activity against Staphylococcus aureus ATCC 6538 at […] degC measured after 24 hr by microdilution method; assay type: functional; details: ATCC 6538, 24 h
Summary of the method: (§2)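 Bacteria suspended in sterile saline at 1.0×10⁵ CFU/ml and added at 1.0×10⁴ CFU per well to LB broth with compound (1 mg/ml) in 96-well plates. Incubated 24 h at […] °C. MIC was the lowest concentration without visible growth under a binocular microscope. OD 655 nm was read against a blank and a positive control.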

Escherichia coli [2] = assay: Antibacterial activity against Escherichia coli ATCC 35210 at […] degC measured after 24 hr by microdilution method; assay type: functional; details: ATCC 35210, 24 h; summary of the method: as §2
Escherichia coli [3] = assay: Antibacterial activity against Escherichia coli ATCC 35210 at […] degC measured after 72 hr by microdilution method; assay type: functional; details: ATCC 35210, 72 h
Summary of the method: (§3)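 Bactericidal endpoint: after the 24 h broth microdilution (1.0×10⁴ CFU per well, LB broth, […] °C), wells were serially subcultured into plates of fresh broth and incubated a further 72 h. MBC was the lowest concentration with no visible growth, taken as 99.5% killing of the original inoculum.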

Aspergillus fumigatus = assay: Antifungal activity against plant isolate Aspergillus fumigatus at 28 degC measured after 72 hr by microdilution method; assay type: functional; summary of the method: as §1
Pseudomonas aeruginosa [4] = assay: Antibacterial activity against Pseudomonas aeruginosa ATCC 27853 at […] degC measured after 72 hr by microdilution method; assay type: functional; details: ATCC 27853, 72 h; summary of the method: as §3
Bacillus cereus [5] = assay: Antibacterial activity against clinical isolate Bacillus cereus at […] degC measured after 24 hr by microdilution method; assay type: functional; summary of the method: as §2
Talaromyces funiculosus = assay: Antifungal activity against Talaromyces funiculosus ATCC 36839 at 28 degC measured after 72 hr by microdilution method; assay type: functional; details: ATCC 36839, 72 h; summary of the method: as §1
Micrococcus flavus [6] = assay: Antibacterial activity against Micrococcus flavus ATCC 10240 at […] degC measured after 24 hr by microdilution method; assay type: functional; details: ATCC 10240, 24 h; summary of the method: as §2
Listeria monocytogenes [7] = assay: Antibacterial activity against Listeria monocytogenes NCTC 7973 at […] degC measured after 72 hr by microdilution method; assay type: functional; details: NCTC 7973, 72 h; summary of the method: as §3
Aspergillus versicolor = assay: Antifungal activity against Aspergillus versicolor ATCC 11730 at 28 degC measured after 72 hr by microdilution method; assay type: functional; details: ATCC 11730, 72 h; summary of the method: as §1
Micrococcus flavus [8] = assay: Antibacterial activity against Micrococcus flavus ATCC 10240 at […] degC measured after 72 hr by microdilution method; assay type: functional; details: ATCC 10240, 72 h; summary of the method: as §3
Proteus mirabilis [9] = assay: Antibacterial activity against Proteus mirabilis at […] degC measured after 72 hr by microdilution method; assay type: functional; summary of the method: as §3
Aspergillus flavus = assay: Antifungal activity against Aspergillus flavus ATCC 9643 at 28 degC measured after 72 hr by microdilution method; assay type: functional; details: ATCC 9643, 72 h; summary of the method: as §1
Listeria monocytogenes [10] = assay: Antibacterial activity against Listeria monocytogenes NCTC 7973 at […] degC measured after 24 hr by microdilution method; assay type: functional; details: NCTC 7973, 24 h; summary of the method: as §2
Trichoderma viride = assay: Antifungal activity against Hypocrea rufa IAM 5061 at 28 degC measured after 72 hr by microdilution method; assay type: functional; details: IAM 5061, 72 h; summary of the method: as §1
Proteus mirabilis [11] = assay: Antibacterial activity against Proteus mirabilis at […] degC measured after 24 hr by microdilution method; assay type: functional; summary of the method: as §2
Salmonella typhimurium [12] = assay: Antibacterial activity against Salmonella enterica subsp. enterica serovar TyphimuriumATCC 13311 at […] degC measured after 72 hr by microdilution method; assay type: functional, Salmonella enterica subsp. enterica serovar Typhimurium; details: ATCC 13311, 72 h; summary of the method: as §3
Aspergillus niger = assay: Antifungal activity against Aspergillus niger ATCC 6275 at 28 degC measured after 72 hr by microdilution method; assay type: functional; details: ATCC 6275, 72 h; summary of the method: as §1
Salmonella typhimurium [13] = assay: Antibacterial activity against Salmonella enterica subsp. enterica serovar Typhimurium ATCC 13311 at […] degC measured after 24 hr by microdilution method; assay type: functional; details: ATCC 13311, 24 h; summary of the method: as §2
Staphylococcus aureus [14] = assay: Antibacterial activity against Staphylococcus aureus ATCC 6538 at […] degC measured after 72 hr by microdilution method; assay type: functional; details: ATCC 6538, 72 h; summary of the method: as §3
Fulvia fulva = assay: Antifungal activity against Passalora fulva TK5318 at 28 degC measured after 72 hr by microdilution method; assay type: functional; details: TK5318, 72 h; summary of the method: as §1
Bacillus cereus [15] = assay: Antibacterial activity against clinical isolate Bacillus cereus at […] degC measured after 72 hr by microdilution method; assay type: functional; summary of the method: as §3
Pseudomonas aeruginosa [16] = assay: Antibacterial activity against Pseudomonas aeruginosa ATCC 27853 at […] degC measured after 24 hr by microdilution method; assay type: functional; details: ATCC 27853, 24 h; summary of the method: as §2

Row | MIC (Penicillium ochrochloron) [µM] | MIC (Staphylococcus aureus [1]) [µM] | MIC (Escherichia coli [2]) [µM] | MIC (Bacillus cereus [5]) [µM] | MIC (Talaromyces funiculosus) [µM] | MIC (Micrococcus flavus [6]) [µM] | MIC (Aspergillus versicolor) [µM] | MIC (Aspergillus flavus) [µM] | MIC (Listeria monocytogenes [10]) [µM] | Compound | MFC (Penicillium ochrochloron) [µM] | MBC (Escherichia coli [3]) [µM] | MFC (Aspergillus fumigatus) [µM] | MIC (Aspergillus fumigatus) [µM] | MBC (Pseudomonas aeruginosa [4]) [µM] | MFC (Talaromyces funiculosus) [µM] | MBC (Listeria monocytogenes [7]) [µM] | MFC (Aspergillus versicolor) [µM] | MBC (Micrococcus flavus [8]) [µM] | MBC (Proteus mirabilis [9]) [µM] | MFC (Aspergillus flavus) [µM] | also measured
1 | 18.9 (≈ 9.99 µg/mL) | 9.5 (≈ 5.02 µg/mL) | 18.9 (≈ 9.99 µg/mL) | 9.5 (≈ 5.02 µg/mL) | 18.9 (≈ 9.99 µg/mL) | 18.9 (≈ 9.99 µg/mL) | 18.9 (≈ 9.99 µg/mL) | 18.9 (≈ 9.99 µg/mL) | 18.9 (≈ 9.99 µg/mL) | COc1cc(Cc2nnc(Nc3ccc(C(F)(F)F)cc3)s2)c(S(=O)(=O)N2CCCC2)cc1OC | 37.8 (≈ 20 µg/mL) | 37.8 (≈ 20 µg/mL) | 37.8 (≈ 20 µg/mL) | 18.9 (≈ 9.99 µg/mL) | 18.9 (≈ 9.99 µg/mL) | 37.8 (≈ 20 µg/mL) | 18.9 (≈ 9.99 µg/mL) | 37.8 (≈ 20 µg/mL) | 37.8 (≈ 20 µg/mL) | 37.8 (≈ 20 µg/mL) | 37.8 (≈ 20 µg/mL) | MFC (Trichoderma viride): 18.9 µM (≈ 9.99 µg/mL); MIC (Trichoderma viride): 9.5 µM (≈ 5.02 µg/mL); MIC (Proteus mirabilis [11]): 18.9 µM (≈ 9.99 µg/mL); MBC (Salmonella typhimurium [12]): 18.9 µM (≈ 9.99 µg/mL); MFC (Aspergillus niger): 37.8 µM (≈ 20 µg/mL); MIC (Aspergillus niger): 18.9 µM (≈ 9.99 µg/mL); MIC (Salmonella typhimurium [13]): 9.5 µM (≈ 5.02 µg/mL); MBC (Staphylococcus aureus [14]): 18.9 µM (≈ 9.99 µg/mL); MFC (Fulvia fulva): 75.6 µM (≈ 40 µg/mL); MIC (Fulvia fulva): 18.9 µM (≈ 9.99 µg/mL); MBC (Bacillus cereus [15]): 18.9 µM (≈ 9.99 µg/mL); MIC (Pseudomonas aeruginosa [16]): 9.5 µM (≈ 5.02 µg/mL)
2 | 19.7 (≈ 10 µg/mL) | 19.7 (≈ 10 µg/mL) | 19.7 (≈ 10 µg/mL) | 9.8 (≈ 4.99 µg/mL) | 19.7 (≈ 10 µg/mL) | 19.7 (≈ 10 µg/mL) | 9.8 (≈ 4.99 µg/mL) | 9.8 (≈ 4.99 µg/mL) | 39.4 (≈ 20.1 µg/mL) | COc1cc(Cc2nnc(Nc3ccc(Cl)cc3)s2)c(S(=O)(=O)N2CCCCC2)cc1OC | 39.4 (≈ 20.1 µg/mL) | 39.4 (≈ 20.1 µg/mL) | 39.4 (≈ 20.1 µg/mL) | 19.7 (≈ 10 µg/mL) | 19.7 (≈ 10 µg/mL) | 39.4 (≈ 20.1 µg/mL) | 78.8 (≈ 40.1 µg/mL) | 19.7 (≈ 10 µg/mL) | 39.4 (≈ 20.1 µg/mL) | 78.7 (≈ 40.1 µg/mL) | 19.7 (≈ 10 µg/mL) | MFC (Trichoderma viride): 19.7 µM (≈ 10 µg/mL); MIC (Trichoderma viride): 9.8 µM (≈ 4.99 µg/mL); MIC (Proteus mirabilis [11]): 19.7 µM (≈ 10 µg/mL); MBC (Salmonella typhimurium [12]): 19.7 µM (≈ 10 µg/mL); MFC (Aspergillus niger): 39.4 µM (≈ 20.1 µg/mL); MIC (Aspergillus niger): 19.7 µM (≈ 10 µg/mL); MIC (Salmonella typhimurium [13]): 9.8 µM (≈ 4.99 µg/mL); MBC (Staphylococcus aureus [14]): 39.4 µM (≈ 20.1 µg/mL); MFC (Fulvia fulva): 19.7 µM (≈ 10 µg/mL); MIC (Fulvia fulva): 9.8 µM (≈ 4.99 µg/mL); MBC (Bacillus cereus [15]): 19.7 µM (≈ 10 µg/mL); MIC (Pseudomonas aeruginosa [16]): 9.8 µM (≈ 4.99 µg/mL)
